The subject of experiment [1] is HeLa. As to the kind of experiment: Cytotoxicity against human HeLa cells measured on day 4 by CCK8 assay. To be noted: 96 h. Format: functional, cell-based. In outline:
(§1)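 Cells seeded at […], grown overnight in medium with 10% FBS at 37 °C under 5% CO2. On day 2 they were serum-starved 4 h, then exposed to graded compound concentrations. On day 4 CCK-8 was added for a further 4 h and absorbance read at 450 nm. IC50 came from a four-parameter logistic fit, mean ± SD of three experiments in triplicate.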

The target in experiment [2] is T1, DNA topoisomerase 1 (Homo sapiens) (UniProt P11387).
T1 sequence (whole entry): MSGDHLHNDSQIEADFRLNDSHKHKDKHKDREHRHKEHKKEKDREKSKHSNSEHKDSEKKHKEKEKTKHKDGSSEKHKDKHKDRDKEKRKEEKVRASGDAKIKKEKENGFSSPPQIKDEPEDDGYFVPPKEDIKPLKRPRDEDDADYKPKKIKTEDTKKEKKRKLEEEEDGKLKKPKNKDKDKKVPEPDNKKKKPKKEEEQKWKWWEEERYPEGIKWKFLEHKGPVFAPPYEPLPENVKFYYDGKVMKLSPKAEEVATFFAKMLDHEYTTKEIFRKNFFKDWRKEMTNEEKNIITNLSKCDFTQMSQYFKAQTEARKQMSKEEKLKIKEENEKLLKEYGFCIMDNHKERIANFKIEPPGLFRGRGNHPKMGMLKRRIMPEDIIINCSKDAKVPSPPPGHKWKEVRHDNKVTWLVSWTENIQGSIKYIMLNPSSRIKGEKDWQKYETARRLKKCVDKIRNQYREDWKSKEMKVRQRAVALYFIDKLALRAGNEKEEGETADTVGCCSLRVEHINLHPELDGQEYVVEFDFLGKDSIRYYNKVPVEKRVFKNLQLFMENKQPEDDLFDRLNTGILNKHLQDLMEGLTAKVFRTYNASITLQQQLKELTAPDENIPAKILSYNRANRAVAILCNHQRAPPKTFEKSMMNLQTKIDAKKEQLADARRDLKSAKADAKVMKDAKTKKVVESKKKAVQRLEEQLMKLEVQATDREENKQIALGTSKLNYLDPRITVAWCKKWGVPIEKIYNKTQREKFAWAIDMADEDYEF
As to the kind of experiment: Inhibition of recombinant human DNA topoisomerase-1 assessed as relaxation of supercoiled DNA pBR322 at 20 uM after 30 mins by agarose gel electrophoresis relative to control. In outline: (§2)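 Relaxation assay with 100 ng pBR322 plasmid DNA and 1 unit recombinant human topo I. Buffer was 10 mM Tris–HCl pH 7.9, 150 mM NaCl, 0.1% BSA, 1 mM spermidine and 5% glycerol, incubated 37 °C for 30 min with or without compound. Products were run on a 1% agarose gel in TAE at 15 V for 7 h and stained with ethidium bromide (0.5 µg/mL) for 30 min.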

The subject of experiment [3] is DU-145. As to the kind of experiment: Cytotoxicity against human DU145 cells measured on day 4 by CCK8 assay. Format: functional, cell-based. To be noted: DU-145, 96 h. In outline: as §1
Experiment [4] has as its target T1, DNA topoisomerase 1 (Homo sapiens). As to the kind of experiment: Inhibition of recombinant human DNA topoisomerase-1 assessed as relaxation of supercoiled DNA pBR322 at 100 uM after 30 mins by agarose gel electrophoresis relative to control. The method, boiled down:
as §2

Experiment [5] has as its system T47D. Kind of experiment: Cytotoxicity against human T47D cells measured on day 4 by CCK8 assay. Format: functional, cell-based. To be noted: 96 h. In outline:
as §1

Experiment [6] concerns HCT-15. Kind of experiment: Cytotoxicity against human HCT15 cells measured on day 4 by CCK8 assay. Format: functional, cell-based. The conditions noted are these: HCT-15, 96 h. In outline:
as §1

Experiment [7] has as its target DNA topoisomerase 2-alpha (Homo sapiens) (UniProt P11388). As to the kind of experiment: Inhibition of recombinant human DNA topoisomerase-2alpha using supercoiled pBR322 plasmid DNA as substrate at 100 uM after 30 mins by agarose gel electrophoresis relative to control. The method, boiled down: (§3)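 200 ng supercoiled pBR322 with 1 unit human topo II, incubated 30 min at 30 °C with or without compound in 10 mM Tris–HCl pH 7.9, 50 mM NaCl, 5 mM MgCl2, 1 mM EDTA, 1 mM ATP and 15 µg/mL BSA. Reaction was stopped with 7 mM EDTA and run on 1% agarose in TAE at 25 V. Gel was stained with ethidium bromide, visualized under UV, and supercoiled DNA quantitated densitometrically.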

Experiment [8] has the same target. As to the kind of experiment: Inhibition of recombinant human DNA topoisomerase-2alpha using supercoiled pBR322 plasmid DNA as substrate at 20 uM after 30 mins by agarose gel electrophoresis relative to control. In outline:
as §3

Each structure is given as a SMILES string.

DNA topoisomerase 2-alpha (Homo sapiens), sequence (P11388 whole entry): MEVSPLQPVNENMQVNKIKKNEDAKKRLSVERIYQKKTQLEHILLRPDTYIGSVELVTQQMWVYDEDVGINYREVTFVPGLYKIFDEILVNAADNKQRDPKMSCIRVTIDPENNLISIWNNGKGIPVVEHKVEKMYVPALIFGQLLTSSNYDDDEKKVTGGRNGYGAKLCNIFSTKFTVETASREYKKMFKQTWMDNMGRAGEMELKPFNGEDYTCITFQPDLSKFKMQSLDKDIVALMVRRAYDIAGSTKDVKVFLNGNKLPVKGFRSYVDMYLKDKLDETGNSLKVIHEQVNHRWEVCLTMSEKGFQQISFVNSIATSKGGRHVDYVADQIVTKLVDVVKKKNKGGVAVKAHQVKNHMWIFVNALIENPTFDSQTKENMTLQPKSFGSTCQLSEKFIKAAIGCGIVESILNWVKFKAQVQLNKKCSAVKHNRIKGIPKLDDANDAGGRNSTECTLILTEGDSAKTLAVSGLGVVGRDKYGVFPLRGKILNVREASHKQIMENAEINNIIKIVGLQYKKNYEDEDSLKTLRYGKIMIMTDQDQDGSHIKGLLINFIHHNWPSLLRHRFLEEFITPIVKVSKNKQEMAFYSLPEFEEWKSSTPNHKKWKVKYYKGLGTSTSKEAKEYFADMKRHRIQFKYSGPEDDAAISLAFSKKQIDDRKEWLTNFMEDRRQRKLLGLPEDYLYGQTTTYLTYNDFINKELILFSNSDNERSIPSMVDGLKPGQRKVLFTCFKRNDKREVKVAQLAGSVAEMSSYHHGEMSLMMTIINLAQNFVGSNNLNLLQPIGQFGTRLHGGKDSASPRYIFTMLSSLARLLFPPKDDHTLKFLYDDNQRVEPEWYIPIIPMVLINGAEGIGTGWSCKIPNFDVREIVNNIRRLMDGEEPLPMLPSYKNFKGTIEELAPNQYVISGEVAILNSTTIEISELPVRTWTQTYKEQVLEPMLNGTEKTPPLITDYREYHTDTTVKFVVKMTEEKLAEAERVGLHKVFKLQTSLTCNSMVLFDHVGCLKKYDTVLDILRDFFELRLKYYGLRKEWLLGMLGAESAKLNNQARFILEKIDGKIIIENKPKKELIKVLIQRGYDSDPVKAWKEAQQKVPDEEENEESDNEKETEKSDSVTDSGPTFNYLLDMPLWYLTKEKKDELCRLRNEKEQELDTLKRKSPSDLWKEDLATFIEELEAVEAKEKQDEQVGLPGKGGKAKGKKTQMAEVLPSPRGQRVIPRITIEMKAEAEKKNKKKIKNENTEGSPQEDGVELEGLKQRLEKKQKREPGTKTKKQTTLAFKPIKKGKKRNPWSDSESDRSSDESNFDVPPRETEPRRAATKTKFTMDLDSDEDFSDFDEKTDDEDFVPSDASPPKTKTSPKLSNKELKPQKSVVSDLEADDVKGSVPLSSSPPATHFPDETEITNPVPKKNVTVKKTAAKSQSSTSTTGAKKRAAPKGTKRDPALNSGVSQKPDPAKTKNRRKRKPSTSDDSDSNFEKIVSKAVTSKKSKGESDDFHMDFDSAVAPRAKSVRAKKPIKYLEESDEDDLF

On to `Oc1cccc(-c2cc(-c3ccco3)cc(-c3ccccc3O)n2)c1`, for which the IC50 was > 50 µM in experiment [1], 1.79 µM in experiment [3], 0.82 µM in experiment [5] and > 50 µM in experiment [6]. Besides, the inhibition turned out to be 0% in experiment [2], 90.1% in experiment [4], 81.2% in experiment [7] and 21.5% in experiment [8].

For the compound `Oc1cccc(-c2cc(-c3cccnc3)cc(-c3ccccc3O)n2)c1`, the IC50 in experiment [1] worked out at 7.53 µM; in experiment [3] it was 5.58 µM; in experiment [5], 6.23 µM; in experiment [6], 8.28 µM. Besides, the inhibition is 0% in experiment [2], 1.9% in experiment [4], 55.2% in experiment [7] and 8.1% in experiment [8].

Take `Oc1ccc(-c2cc(-c3cccs3)cc(-c3cccc(O)c3)n2)cc1`: the IC50 is 4.14 µM in experiment [1], 1.89 µM in experiment [3], 0.78 µM in experiment [5] and 1.77 µM in experiment [6]. The inhibition is 1.1% in experiment [2], 85.7% in experiment [4], 88.6% in experiment [7] and 21.5% in experiment [8].

For the compound `Oc1ccc(-c2cc(-c3ccoc3)cc(-c3cccc(O)c3)n2)cc1`, the IC50 in experiment [1] is 3.31 µM; in experiment [3], 2.7 µM; in experiment [5] it was 2.61 µM; in experiment [6], 0.93 µM. Besides, the inhibition was 1.3% in experiment [2], 37.4% in experiment [4], 95% in experiment [7] and 19.7% in experiment [8].

For `Oc1ccc(-c2cc(-c3cccs3)cc(-c3ccc(O)cc3)n2)cc1`, the IC50 in experiment [1] was > 50 µM; in experiment [3] it was 2.19 µM; in experiment [5], 11.7 µM; in experiment [6], > 50 µM. In addition, the inhibition is 0.9% in experiment [2], 86.3% in experiment [4], 74.6% in experiment [7] and 30.3% in experiment [8].

Consider `Oc1ccc(-c2cc(-c3cccs3)cc(-c3ccccc3O)n2)cc1`, for which the IC50 in experiment [1], in experiment [3], in experiment [5] and in experiment [6] was > 50 µM each time. Moreover, the inhibition in experiment [2] came to 2%; in experiment [4] it was 72.2%; in experiment [7], 76.4%; in experiment [8], 30.2%.
